In ChEMBL document CHEMBL5653631, “A Potent and Selective ULK1 Inhibitor Suppresses Autophagy and Sensitizes Cancer Cells to Nutrient Stress” (iScience, 2018):

How the values were obtained:
[1] = biological target: Leucine-rich repeat serine/threonine-protein kinase 2 (Homo sapiens) (UniProt Q5S007); assay: Inhibition of human recombinant LRRK2 at 500 nM related to control ULK1
[2] = biological target: Cyclin-dependent kinase-like 1 (Homo sapiens) (UniProt Q00532); assay: Inhibition of human recombinant CDKL1 at 500 nM related to control ULK1
Sequence of Cyclin-dependent kinase-like 1 (Homo sapiens) (Q00532 whole entry): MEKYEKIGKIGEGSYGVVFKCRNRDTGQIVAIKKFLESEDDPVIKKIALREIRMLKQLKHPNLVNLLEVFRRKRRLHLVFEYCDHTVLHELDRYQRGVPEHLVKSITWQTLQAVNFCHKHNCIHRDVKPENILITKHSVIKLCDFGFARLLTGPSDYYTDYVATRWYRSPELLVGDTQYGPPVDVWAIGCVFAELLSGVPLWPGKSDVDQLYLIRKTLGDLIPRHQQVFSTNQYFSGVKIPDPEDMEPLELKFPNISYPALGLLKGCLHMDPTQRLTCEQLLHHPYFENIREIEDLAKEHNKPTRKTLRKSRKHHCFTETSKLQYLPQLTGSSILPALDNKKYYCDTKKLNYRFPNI

[3] = biological target: eIF-2-alpha kinase GCN2 (Homo sapiens) (UniProt Q9P2K8); assay: Inhibition of human recombinant GCN2 at 500 nM in presence of ATP by radiometric assay relative to control
[4] = biological target: T1, Serine/threonine-protein kinase Sgk3 (Homo sapiens) (UniProt Q96BR1); assay: Inhibition of human recombinant SGK3 at 500 nM in presence of ATP by radiometric assay relative to control
T1 sequence (whole entry): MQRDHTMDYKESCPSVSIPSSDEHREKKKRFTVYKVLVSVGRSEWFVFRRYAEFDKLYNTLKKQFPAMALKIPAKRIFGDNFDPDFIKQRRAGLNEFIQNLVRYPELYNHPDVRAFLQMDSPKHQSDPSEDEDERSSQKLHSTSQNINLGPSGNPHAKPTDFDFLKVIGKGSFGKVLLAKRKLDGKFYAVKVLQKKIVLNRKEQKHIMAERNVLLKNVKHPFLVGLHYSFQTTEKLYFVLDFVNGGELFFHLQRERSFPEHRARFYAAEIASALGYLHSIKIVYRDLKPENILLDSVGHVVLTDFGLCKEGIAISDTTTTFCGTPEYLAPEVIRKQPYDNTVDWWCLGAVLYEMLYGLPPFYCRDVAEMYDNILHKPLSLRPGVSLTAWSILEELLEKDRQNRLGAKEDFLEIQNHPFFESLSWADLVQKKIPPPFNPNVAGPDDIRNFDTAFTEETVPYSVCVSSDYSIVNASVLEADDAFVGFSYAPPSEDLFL

[5] = biological target: Receptor tyrosine-protein kinase erbB-2 (Homo sapiens) (UniProt P04626); assay: Inhibition of human recombinant ErbB2 at 500 nM related to control ULK1
Sequence of Receptor tyrosine-protein kinase erbB-2 (Homo sapiens) (P04626 whole entry): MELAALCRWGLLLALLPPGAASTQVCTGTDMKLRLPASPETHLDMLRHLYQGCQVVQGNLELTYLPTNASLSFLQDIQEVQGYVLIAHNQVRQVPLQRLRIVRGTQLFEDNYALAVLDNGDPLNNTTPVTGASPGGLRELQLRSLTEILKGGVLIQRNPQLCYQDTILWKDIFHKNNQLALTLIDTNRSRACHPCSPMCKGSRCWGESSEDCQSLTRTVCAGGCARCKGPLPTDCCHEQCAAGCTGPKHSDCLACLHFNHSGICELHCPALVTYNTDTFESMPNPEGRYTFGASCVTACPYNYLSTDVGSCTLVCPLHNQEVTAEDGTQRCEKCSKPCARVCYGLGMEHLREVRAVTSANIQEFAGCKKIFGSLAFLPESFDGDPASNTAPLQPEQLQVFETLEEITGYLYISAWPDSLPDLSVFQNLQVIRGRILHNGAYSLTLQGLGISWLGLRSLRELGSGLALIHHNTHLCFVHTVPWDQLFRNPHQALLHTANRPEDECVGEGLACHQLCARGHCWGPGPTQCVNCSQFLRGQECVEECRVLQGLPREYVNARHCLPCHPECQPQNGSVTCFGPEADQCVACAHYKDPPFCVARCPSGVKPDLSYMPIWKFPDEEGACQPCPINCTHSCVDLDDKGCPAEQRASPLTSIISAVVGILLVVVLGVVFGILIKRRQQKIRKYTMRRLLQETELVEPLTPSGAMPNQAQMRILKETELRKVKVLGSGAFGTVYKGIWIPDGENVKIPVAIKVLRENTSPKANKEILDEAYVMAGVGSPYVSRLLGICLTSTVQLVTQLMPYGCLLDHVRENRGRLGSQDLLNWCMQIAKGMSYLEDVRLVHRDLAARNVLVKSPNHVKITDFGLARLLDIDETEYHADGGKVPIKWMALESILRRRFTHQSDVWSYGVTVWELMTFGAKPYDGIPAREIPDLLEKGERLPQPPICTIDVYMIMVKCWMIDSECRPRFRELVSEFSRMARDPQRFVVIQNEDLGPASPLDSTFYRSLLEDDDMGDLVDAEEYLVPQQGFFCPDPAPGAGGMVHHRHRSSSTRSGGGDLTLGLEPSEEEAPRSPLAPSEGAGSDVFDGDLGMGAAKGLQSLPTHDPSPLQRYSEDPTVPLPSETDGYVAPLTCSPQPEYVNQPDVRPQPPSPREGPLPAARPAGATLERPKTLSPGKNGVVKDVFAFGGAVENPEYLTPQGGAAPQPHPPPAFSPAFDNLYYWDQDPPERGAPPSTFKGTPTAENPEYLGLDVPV

[6] = biological target: Calcium/calmodulin-dependent protein kinase type II subunit alpha (Homo sapiens) (UniProt Q9UQM7); assay: Inhibition of human recombinant CaMK2a at 500 nM in presence of ATP by radiometric assay relative to control
[7] = biological target: Cyclin-dependent kinase-like 3 (Homo sapiens) (UniProt Q8IVW4); assay: Inhibition of human recombinant CDKL3 at 15 nM related to control ULK1
[8] = biological target: T2, Mitogen-activated protein kinase kinase kinase kinase 2 (Homo sapiens) (UniProt Q12851); assay: Inhibition of human recombinant GCK at 15 nM related to control ULK1
T2 sequence (whole entry): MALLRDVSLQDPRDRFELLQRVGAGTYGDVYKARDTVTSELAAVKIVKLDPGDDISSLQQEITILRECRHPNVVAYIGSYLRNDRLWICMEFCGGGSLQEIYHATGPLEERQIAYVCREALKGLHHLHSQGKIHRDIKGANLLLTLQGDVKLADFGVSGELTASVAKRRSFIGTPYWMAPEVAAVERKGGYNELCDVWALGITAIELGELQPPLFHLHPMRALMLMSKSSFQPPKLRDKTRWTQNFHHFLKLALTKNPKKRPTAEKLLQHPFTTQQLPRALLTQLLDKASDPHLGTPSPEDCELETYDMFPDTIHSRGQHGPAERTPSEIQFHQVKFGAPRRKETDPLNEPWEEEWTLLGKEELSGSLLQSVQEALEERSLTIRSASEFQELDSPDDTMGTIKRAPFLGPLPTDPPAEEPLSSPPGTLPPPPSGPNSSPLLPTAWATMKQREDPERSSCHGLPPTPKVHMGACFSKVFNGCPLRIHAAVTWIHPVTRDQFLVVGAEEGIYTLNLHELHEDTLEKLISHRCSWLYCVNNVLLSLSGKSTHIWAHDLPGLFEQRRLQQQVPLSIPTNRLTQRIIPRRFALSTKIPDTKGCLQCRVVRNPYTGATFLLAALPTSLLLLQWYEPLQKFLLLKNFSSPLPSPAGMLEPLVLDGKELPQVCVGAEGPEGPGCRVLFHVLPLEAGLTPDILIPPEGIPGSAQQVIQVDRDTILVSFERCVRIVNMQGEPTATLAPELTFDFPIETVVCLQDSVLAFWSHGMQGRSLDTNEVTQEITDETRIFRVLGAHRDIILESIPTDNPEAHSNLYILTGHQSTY

[9] = biological target: 5'-AMP-activated protein kinase catalytic subunit alpha-1 (Homo sapiens) (UniProt Q13131); assay: Inhibition of human recombinant AMPKa1 at 40 nM related to control ULK1
Sequence of 5'-AMP-activated protein kinase catalytic subunit alpha-1 (Homo sapiens) (Q13131 whole entry, looked up): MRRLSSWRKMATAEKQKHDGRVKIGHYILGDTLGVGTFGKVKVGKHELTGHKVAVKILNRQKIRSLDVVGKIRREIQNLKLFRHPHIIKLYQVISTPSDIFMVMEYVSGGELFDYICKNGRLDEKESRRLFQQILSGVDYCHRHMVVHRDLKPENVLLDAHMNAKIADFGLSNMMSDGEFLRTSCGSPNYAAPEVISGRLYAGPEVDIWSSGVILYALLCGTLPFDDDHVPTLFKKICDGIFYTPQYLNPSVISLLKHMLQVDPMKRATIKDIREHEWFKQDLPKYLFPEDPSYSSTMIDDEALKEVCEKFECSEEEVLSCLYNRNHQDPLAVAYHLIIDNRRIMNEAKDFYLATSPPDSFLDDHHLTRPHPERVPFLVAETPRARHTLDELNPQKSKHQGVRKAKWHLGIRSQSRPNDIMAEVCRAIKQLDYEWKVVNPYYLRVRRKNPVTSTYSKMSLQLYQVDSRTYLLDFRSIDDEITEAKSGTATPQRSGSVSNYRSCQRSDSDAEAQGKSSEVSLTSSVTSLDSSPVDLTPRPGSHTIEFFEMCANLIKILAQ
In short: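 Radiometric activity assays in a panel of 327 human recombinant kinases, each run in duplicate at one inhibitor concentration. Activity remaining is expressed as percent of vehicle control, and percent inhibition is calculated as 100% minus percent activity remaining.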

[10] = biological target: T3, Serine/threonine-protein kinase D3 (Homo sapiens) (UniProt O94806); assay: Inhibition of human recombinant PKD3 at 40 nM related to control ULK1
T3 sequence (whole entry): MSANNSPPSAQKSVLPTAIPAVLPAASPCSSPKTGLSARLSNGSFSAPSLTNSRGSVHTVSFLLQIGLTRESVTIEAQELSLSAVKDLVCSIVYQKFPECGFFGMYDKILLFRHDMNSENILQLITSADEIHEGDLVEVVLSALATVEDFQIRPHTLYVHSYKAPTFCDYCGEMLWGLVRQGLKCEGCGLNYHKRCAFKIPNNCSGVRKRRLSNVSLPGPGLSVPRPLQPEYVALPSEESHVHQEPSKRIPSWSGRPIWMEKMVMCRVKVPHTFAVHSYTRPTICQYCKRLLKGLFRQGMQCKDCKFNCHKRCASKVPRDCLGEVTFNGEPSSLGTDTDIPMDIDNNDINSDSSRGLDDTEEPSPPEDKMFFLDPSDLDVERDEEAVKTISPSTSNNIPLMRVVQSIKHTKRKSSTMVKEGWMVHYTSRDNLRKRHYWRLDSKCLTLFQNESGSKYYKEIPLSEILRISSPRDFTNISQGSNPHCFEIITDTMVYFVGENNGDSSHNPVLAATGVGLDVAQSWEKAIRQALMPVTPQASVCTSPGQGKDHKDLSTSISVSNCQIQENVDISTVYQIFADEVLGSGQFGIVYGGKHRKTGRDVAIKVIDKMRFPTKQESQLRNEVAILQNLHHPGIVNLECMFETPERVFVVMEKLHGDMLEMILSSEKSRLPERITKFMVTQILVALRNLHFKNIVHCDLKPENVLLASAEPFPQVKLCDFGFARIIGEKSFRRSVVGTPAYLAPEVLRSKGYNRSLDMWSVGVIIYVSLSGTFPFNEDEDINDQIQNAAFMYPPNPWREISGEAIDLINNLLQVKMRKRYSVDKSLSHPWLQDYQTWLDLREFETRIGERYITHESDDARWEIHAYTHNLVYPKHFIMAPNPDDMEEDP

[11] = biological target: BDNF/NT-3 growth factors receptor (Homo sapiens) (UniProt Q16620); assay: Inhibition of human recombinant TRKB at 40 nM related to control ULK1

Sequence of Leucine-rich repeat serine/threonine-protein kinase 2 (Homo sapiens) (Q5S007 whole entry): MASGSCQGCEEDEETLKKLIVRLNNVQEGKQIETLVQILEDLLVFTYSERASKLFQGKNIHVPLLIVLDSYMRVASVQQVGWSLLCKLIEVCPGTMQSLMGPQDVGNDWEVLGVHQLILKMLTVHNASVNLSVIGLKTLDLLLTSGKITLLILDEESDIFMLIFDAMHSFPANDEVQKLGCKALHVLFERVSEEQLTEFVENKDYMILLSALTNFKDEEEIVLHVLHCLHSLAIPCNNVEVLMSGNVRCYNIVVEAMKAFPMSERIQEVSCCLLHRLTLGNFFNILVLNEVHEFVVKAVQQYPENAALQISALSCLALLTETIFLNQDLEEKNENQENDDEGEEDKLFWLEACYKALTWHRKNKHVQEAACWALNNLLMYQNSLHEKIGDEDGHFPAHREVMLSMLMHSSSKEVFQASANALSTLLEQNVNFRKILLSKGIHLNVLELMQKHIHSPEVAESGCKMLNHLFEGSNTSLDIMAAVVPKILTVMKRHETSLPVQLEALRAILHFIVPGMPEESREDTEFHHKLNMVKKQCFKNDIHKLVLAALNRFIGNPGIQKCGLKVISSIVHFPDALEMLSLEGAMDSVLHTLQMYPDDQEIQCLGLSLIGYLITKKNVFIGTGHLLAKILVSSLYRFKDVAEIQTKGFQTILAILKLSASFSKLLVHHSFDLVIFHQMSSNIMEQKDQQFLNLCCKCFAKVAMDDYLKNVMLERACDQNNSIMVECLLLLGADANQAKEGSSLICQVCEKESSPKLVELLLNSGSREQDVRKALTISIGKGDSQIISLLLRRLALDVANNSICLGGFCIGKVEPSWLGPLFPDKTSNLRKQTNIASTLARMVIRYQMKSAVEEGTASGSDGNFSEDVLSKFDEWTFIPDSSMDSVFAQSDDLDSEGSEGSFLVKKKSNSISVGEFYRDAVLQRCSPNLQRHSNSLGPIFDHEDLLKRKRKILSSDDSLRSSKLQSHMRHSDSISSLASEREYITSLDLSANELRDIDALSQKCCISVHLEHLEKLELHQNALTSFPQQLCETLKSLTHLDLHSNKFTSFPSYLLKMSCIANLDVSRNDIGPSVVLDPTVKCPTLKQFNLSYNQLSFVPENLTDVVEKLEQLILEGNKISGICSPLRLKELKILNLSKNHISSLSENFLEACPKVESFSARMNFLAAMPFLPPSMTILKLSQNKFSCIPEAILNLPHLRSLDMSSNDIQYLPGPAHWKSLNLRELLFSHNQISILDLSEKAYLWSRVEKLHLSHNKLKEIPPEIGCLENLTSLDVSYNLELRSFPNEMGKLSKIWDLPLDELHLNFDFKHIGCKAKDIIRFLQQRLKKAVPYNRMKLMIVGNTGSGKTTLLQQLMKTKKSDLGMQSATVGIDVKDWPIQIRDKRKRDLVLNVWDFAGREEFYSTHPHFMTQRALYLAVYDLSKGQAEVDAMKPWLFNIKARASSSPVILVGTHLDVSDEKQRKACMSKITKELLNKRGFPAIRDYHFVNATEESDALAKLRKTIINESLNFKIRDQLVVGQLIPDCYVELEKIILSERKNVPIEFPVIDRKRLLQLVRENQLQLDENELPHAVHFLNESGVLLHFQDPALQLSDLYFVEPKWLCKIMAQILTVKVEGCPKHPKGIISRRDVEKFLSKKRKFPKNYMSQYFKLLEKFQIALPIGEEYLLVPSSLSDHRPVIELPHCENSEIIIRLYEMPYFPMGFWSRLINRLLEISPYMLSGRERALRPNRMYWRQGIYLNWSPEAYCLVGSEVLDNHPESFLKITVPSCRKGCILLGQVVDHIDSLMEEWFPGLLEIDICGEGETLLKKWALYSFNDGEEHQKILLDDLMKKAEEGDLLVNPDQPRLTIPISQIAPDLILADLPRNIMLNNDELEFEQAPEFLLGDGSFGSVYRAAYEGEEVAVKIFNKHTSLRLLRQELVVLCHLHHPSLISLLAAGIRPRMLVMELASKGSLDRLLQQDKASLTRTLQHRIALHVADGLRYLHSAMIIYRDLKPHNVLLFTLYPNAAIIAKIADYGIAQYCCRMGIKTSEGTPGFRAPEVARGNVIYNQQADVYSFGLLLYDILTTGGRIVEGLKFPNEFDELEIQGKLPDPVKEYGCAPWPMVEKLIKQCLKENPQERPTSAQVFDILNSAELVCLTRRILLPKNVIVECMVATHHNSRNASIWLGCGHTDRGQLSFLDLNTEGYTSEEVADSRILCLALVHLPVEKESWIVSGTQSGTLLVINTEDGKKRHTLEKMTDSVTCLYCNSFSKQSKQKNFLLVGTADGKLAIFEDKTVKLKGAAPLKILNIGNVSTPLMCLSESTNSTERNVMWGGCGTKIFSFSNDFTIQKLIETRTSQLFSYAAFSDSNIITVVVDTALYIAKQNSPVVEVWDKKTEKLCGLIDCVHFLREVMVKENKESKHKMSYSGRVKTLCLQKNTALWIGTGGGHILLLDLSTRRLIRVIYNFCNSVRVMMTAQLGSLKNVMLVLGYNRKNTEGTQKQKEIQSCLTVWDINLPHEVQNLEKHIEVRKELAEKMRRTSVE

With CNC(=O)c1ccccc1Oc1nc(Nc2cc(OC)c(OC)c(OC)c2)ncc1Br the fold change (FC) [1] was 0.47, the fold change (FC) [2] was 0 and the inhibition [3] was 2%. The inhibition [4] was 1%, the fold change (FC) [5] was 0 and the inhibition [6] was 0%.

For CC(C)[C@H](NC(=O)c1cc(-c2cnn3cc(-c4ccc(OCCN5CCCCC5)cc4)cnc23)cs1)C(F)(F)F, the fold change (FC) [7] was 0.39 and the fold change (FC) [8] was 0.39.

Work on O=C(N[C@@H](C1CC1)C(F)(F)F)c1cc(-c2cnn3cc(-c4ccc(F)cc4)cnc23)cs1 yielded a fold change (FC) [9] of 0.11, a fold change (FC) [10] of 0.1 and a fold change (FC) [11] of 0.26.
